# High-throughput results deposited in PubChem BioAssay by several laboratories.
# STAT3 activator: STAT3 signaling activation; U3A cells, IL-6 STAT3-luciferase reporter, luminescence; 100% = signal with IL-6 EC80 alone; activation (% of control), % at 5.6 µM; 190,000 tested, 0.91% active;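 active = activation above the screen-wide mean of compound activation plus 3 SD, cut at about 130% in these data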
#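 Test system: human U3A cells carrying STAT3-luciferase construct; control set: IL-6-only wells as 100% reference; timing: compound pre-incubation 1 h before IL-6, then 6 h stimulation at 37 °C; also added: IL-6 stimulus at 33 ng/mL final; evaluation: % activation versus median of IL-6-stimulated wells; detection: reporter luminescence signal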
# NF-kB neuron act: raises NF-kB expression in human neuronal cells | NF-kB reporter expression; active compounds read high | fold change at 12.5 µM | 190,000 tested, 1.6% active; in the data active = fold change above about 3.3
# STAT1 act: activators of IFN-gamma induced STAT1 signaling; AID 932; NIH 3T3 STAT1-luciferase reporter, luminescence; 100% = IFN-gamma alone, no compound; 200,000 tested, 2.6% active; activation (% of control), % at 5.5 µM;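 active = activation above the screen-wide mean activation plus 3 SD, cut at about 130% in these data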
# STAT1 blocker: inhibitors of IFN-gamma induced STAT1 signaling | NIH 3T3 STAT1-luciferase reporter, luminescence | inhibition, % at 5.5 µM | 200,000 tested, 0.35% active | AID 920;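 active = inhibition above a set limit, the mean inhibition across all tested compounds plus 3 SD, cut at about 34% in these data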
# APP 5'UTR act: activates APP 5'UTR luciferase reporter | SH-SY5Y APP 5'UTR luciferase reporter, luminescence; zero percent = DMSO vehicle wells | 190,000 tested, 1% active | AID 1276 | activation, % at 2 µM;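 active = activation above a set limit, based on mean plus 3 SD of controls, cut at about 140% in these data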
# STAT3 inh: inhibitors of IL-6 induced STAT3 signaling | U3A cells, IL-6 STAT3-luciferase reporter, luminescence; host cell line lacks STAT1 | inhibition, % at 5.5 µM | 190,000 tested, 0.89% active;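 active = inhibition above the mean inhibition across all screened compounds plus 3 SD, cut at about 44% in these data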
# Hits are given with their value; n = inactive; x = not tested or not shown. Compounds with a hit are over-represented: about 4.9% of the library has one in this group of screens.
SMILES,STAT3 activator,NF-kB neuron act,STAT1 act,STAT1 blocker,APP 5'UTR act,STAT3 inh
CCOC(=O)/C(C#N)=C\N(C)C,n,n,n,n,n,n
Cc1cc(N2CCOCC2)ccc1/C=C1/SC(=O)NC1=O,138.0,5.28,151.7,n,n,n
Cc1ccc(C(=O)Nc2ccc(N3CCCC3)cc2)cc1,n,n,139.9,n,n,n
CC(=O)c1c(C)nc(-c2ccccc2)nc1N,n,n,n,n,n,n
O=C(CC1Nc2ccccc2NC1=O)Nc1ccc2c(c1)OCO2 (configuration not stated),n,n,n,n,n,n
COc1ccccc1/C=C/C(=O)N1CCC(c2ccccc2)C1 (configuration not stated),n,n,134.2,n,n,n
CC(C)(C#CCN1CCCCC1)OCCOC(c1ccccc1)c1ccccc1,n,n,n,n,n,n
O=C(NN(c1ccccc1)c1ccccc1)c1ccc([N+](=O)[O-])o1,n,3.55,n,n,n,n
Cn1/c(=N/N=C/c2ccc([N+](=O)[O-])cc2)sc2ccccc21,143.9,n,131.7,n,n,n
C[C@@H](C(=O)OCn1nnc2ccccc2c1=O)N1C(=O)C2CCCCC2C1=O (some centres not stated),n,n,n,n,n,n
CCOC(=O)c1c(C)nc(-c2ccccc2)nc1N,152,4,148,n,n,n
CN(C)c1ccc(/C=C/c2ccc3c4ccccc4ccc3[n+]2-c2ccccc2)cc1,n,n,n,46,n,81
CN(C)c1cccc(C(=O)OCC(=O)N2CCc3ccccc3C2)c1,n,n,n,n,n,n
CC1Cc2ccccc2N1C(=O)CSc1nnc2c(n1)[nH]c1ccc(F)cc12 (configuration not stated),n,n,n,n,n,n
Cc1cc(C(=O)N/N=C/c2ccc[nH]2)no1,n,n,n,n,n,n
Cc1ccc(C(=O)O/N=C2\CCCc3ccccc32)cc1,n,n,134.7,n,n,n
CCOCCCNS(=O)(=O)c1ccc(NC(=O)N2c3ccccc3Sc3ccccc32)cc1,n,n,n,n,n,n
Cc1cc(C)cc(NC(=O)C(=O)NCC2CCCO2)c1 (configuration not stated),n,n,n,n,n,n
CCc1nnc(NC(=O)CSc2nc3c(cc2C#N)CCCC3)s1,n,n,n,n,199,n
Cn1c(=O)c(/C=C/c2ccccc2)nc2ccccc21,146,4.2,134,n,138,n
C/C(=N/NC(=O)c1ccoc1C)c1ccc(N2CCOCC2)cc1,n,n,145.7,n,201.6,n
Cc1ccc(NC(=O)CSc2nc3c([nH]c4ccccc43)c(=O)n2C)cc1,n,n,n,n,n,n
CC(C)N1CCN(Cc2ccoc2)CC1CCO (configuration not stated),n,n,n,n,n,n
NC(=O)c1cc(-c2ccccc2)sc1NC(=O)CN1CCCCC1,n,n,n,n,n,n
C/C(=N\OC(=O)c1cccc(C(F)(F)F)c1)c1sc(-c2ccccc2)nc1C,n,4,n,n,n,n
SMILES,STAT3 activator,NF-kB neuron act,STAT1 act,STAT1 blocker,APP 5'UTR act,STAT3 inh
Cc1nc2cc(NC(=O)c3ccc(N4C(=O)CCC4=O)cc3)ccc2s1,n,n,n,n,n,n
O=C(NC1CCCC1)c1n[nH]c2ccccc12,n,n,137.7,n,n,n
CNC(=O)Nc1ccc(Cl)cc1,n,n,n,n,n,n
O=C(Cc1ccc(Br)cc1)c1ccc(O)cc1O,n,n,130.2,n,n,n
CCCCOC(=O)Nc1ccc(S(=O)(=O)Nn2cnnc2)cc1,n,n,n,n,n,n
CCN(C(=O)C(C)Cl)c1ccccc1 (configuration not stated),n,n,n,n,n,n
Cc1ccc(C)c(NC(=S)c2ccccn2)c1,n,15,n,n,n,n
Cc1cccc(-c2nnc(SCc3ccccc3)o2)c1,n,n,n,n,n,n
O=C(CCCCCNc1nc(=S)[nH]c2ccccc12)NCCC1=CCCCC1,n,n,n,n,n,n
O=C(Nc1ccc(N2CCCCC2)cc1)c1cncc(Br)c1,n,4.05,133.7,n,n,n
NC(=O)c1nnn(-c2nonc2N)c1-c1ccc([N+](=O)[O-])cc1,n,n,n,n,n,n
Cc1ccccc1-c1nc(Cc2ccccc2)no1,n,n,140,n,n,n
